Data: ChEMBL document CHEMBL3734675, “Synthesis, antimycobacterial and antibacterial activity of fluoroquinolone derivatives containing an 3-alkoxyimino-4-(cyclopropylanimo)methylpyrrolidine moiety” (2015)
In brackets after ≈: the same amount, converted by molar mass.

Experiments:
Format in all cases: functional
Pseudomonas aeruginosa [1] = experiment: Antibacterial activity against Pseudomonas aeruginosa 14-14 after 18 to 24 hrs by two-fold serial dilution method
In short: (§1)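 Twofold serial dilution in agar media against Gram-positive and Gram-negative strains. Plates incubated at 35 °C for 18–24 h. MIC read as the lowest compound concentration giving complete inhibition of bacterial growth.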

Escherichia coli [2] = experiment: Antibacterial activity against extended-spectrum beta-lactamase producing Escherichia coli 14-2 after 18 to 24 hrs by two-fold serial dilution method; in short: as §1
Klebsiella pneumoniae [3] = experiment: Antibacterial activity against Klebsiella pneumoniae 14-4 after 18 to 24 hrs by two-fold serial dilution method; in short: as §1
Staphylococcus aureus [4] = experiment: Antibacterial activity against Staphylococcus aureus CMCC 26003 after 18 to 24 hrs by two-fold serial dilution method; in short: as §1
Staphylococcus aureus [5] = experiment: Antibacterial activity against methicillin-resistant Staphylococcus aureus 14-4 after 18 to 24 hrs by two-fold serial dilution method
In short: (§2)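 Agar media, standard twofold serial dilution. MIC is the lowest concentration giving complete inhibition of bacterial growth after incubation at 35 °C for 18–24 h. Ciprofloxacin and levofloxacin were run as comparators.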

Klebsiella pneumoniae [6] = experiment: Antibacterial activity against Klebsiella pneumoniae 14-2 after 18 to 24 hrs by two-fold serial dilution method; in short: as §1
Pseudomonas aeruginosa [7] = experiment: Antibacterial activity against Pseudomonas aeruginosa 14-16 after 18 to 24 hrs by two-fold serial dilution method; in short: as §1
Staphylococcus aureus [8] = experiment: Antibacterial activity against methicillin-sensitive Staphylococcus aureus 14-1 after 18 to 24 hrs by two-fold serial dilution method; in short: as §1
Pseudomonas aeruginosa [9] = experiment: Antibacterial activity against Pseudomonas aeruginosa 14-15 after 18 to 24 hrs by two-fold serial dilution method; in short: as §1
Escherichia coli [10] = experiment: Antibacterial activity against Escherichia coli 14-2 after 18 to 24 hrs by two-fold serial dilution method; in short: as §1
Staphylococcus aureus [11] = experiment: Antibacterial activity against methicillin-sensitive Staphylococcus aureus 14-4 after 18 to 24 hrs by two-fold serial dilution method; in short: as §1
Enterococcus faecium [12] = experiment: Antibacterial activity against Enterococcus faecium 14-6 after 18 to 24 hrs by two-fold serial dilution method; in short: as §1
Streptococcus pneumoniae = experiment: Antibacterial activity against methicillin-resistant Streptococcus pneumoniae ATCC 19615 after 18 to 24 hrs by two-fold serial dilution method; in short: as §2
Klebsiella pneumoniae [13] = experiment: Antibacterial activity against Klebsiella pneumoniae 14-3 after 18 to 24 hrs by two-fold serial dilution method; in short: as §1
Escherichia coli [14] = experiment: Antibacterial activity against Escherichia coli 14-1 after 18 to 24 hrs by two-fold serial dilution method; in short: as §1
Escherichia coli [15] = experiment: Antibacterial activity against Escherichia coli ATCC 25922 after 18 to 24 hrs by two-fold serial dilution method; in short: as §1
Enterococcus faecium [16] = experiment: Antibacterial activity against Enterococcus faecium 14-5 after 18 to 24 hrs by two-fold serial dilution method; in short: as §1
Enterococcus faecalis [17] = experiment: Antibacterial activity against Enterococcus faecalis 14-2 after 18 to 24 hrs by two-fold serial dilution method; in short: as §1
Escherichia coli [18] = experiment: Antibacterial activity against extended-spectrum beta-lactamase producing Escherichia coli 14-1 after 18 to 24 hrs by two-fold serial dilution method; in short: as §1
[19] = tested on: Staphylococcus epidermidis; experiment: Antibacterial activity against methicillin-resistant Staphylococcus epidermidis 14-39 after 18 to 24 hrs by two-fold serial dilution method; in short: as §2
[20] = tested on: Staphylococcus epidermidis; experiment: Antibacterial activity against methicillin-resistant Staphylococcus epidermidis 14-21 after 18 to 24 hrs by two-fold serial dilution method; in short: as §2
Klebsiella pneumoniae [21] = experiment: Antibacterial activity against extended-spectrum beta-lactamase producing Klebsiella pneumoniae 14-18 after 18 to 24 hrs by two-fold serial dilution method; in short: as §1
Klebsiella pneumoniae [22] = experiment: Antibacterial activity against extended-spectrum beta-lactamase producing Klebsiella pneumoniae 14-17 after 18 to 24 hrs by two-fold serial dilution method; in short: as §1
Staphylococcus aureus [23] = experiment: Antibacterial activity against methicillin-resistant Staphylococcus aureus 14-5 after 18 to 24 hrs by two-fold serial dilution method; in short: as §2
Klebsiella pneumoniae [24] = experiment: Antibacterial activity against extended-spectrum beta-lactamase producing Klebsiella pneumoniae 14-19 after 18 to 24 hrs by two-fold serial dilution method; in short: as §1
Enterococcus faecalis [25] = experiment: Antibacterial activity against Enterococcus faecalis 14-1 after 18 to 24 hrs by two-fold serial dilution method; in short: as §1
[26] = tested on: Staphylococcus epidermidis; experiment: Antibacterial activity against methicillin-resistant Staphylococcus epidermidis 14-22 after 18 to 24 hrs by two-fold serial dilution method; in short: as §2
Enterococcus faecium [27] = experiment: Antibacterial activity against Enterococcus faecium 14-2 after 18 to 24 hrs by two-fold serial dilution method; in short: as §1
Klebsiella pneumoniae [28] = experiment: Antibacterial activity against Klebsiella pneumoniae 14-1 after 18 to 24 hrs by two-fold serial dilution method; in short: as §1
Pseudomonas aeruginosa [29] = experiment: Antibacterial activity against Pseudomonas aeruginosa 14-9 after 18 to 24 hrs by two-fold serial dilution method; in short: as §1
[30] = tested on: Staphylococcus epidermidis; experiment: Antibacterial activity against methicillin-resistant Staphylococcus epidermidis 14-37 after 18 to 24 hrs by two-fold serial dilution method; in short: as §2
Staphylococcus aureus [31] = experiment: Antibacterial activity against methicillin-sensitive Staphylococcus aureus 14-3 after 18 to 24 hrs by two-fold serial dilution method; in short: as §1
[32] = tested on: Staphylococcus epidermidis; experiment: Antibacterial activity against methicillin-sensitive Staphylococcus epidermidis 14-2 after 18 to 24 hrs by two-fold serial dilution method; in short: as §1
Pseudomonas aeruginosa [33] = experiment: Antibacterial activity against Pseudomonas aeruginosa ATCC 27853 after 18 to 24 hrs by two-fold serial dilution method; in short: as §1
[34] = tested on: Mycobacterium tuberculosis; experiment: Antimycobacterial activity against Mycobacterium tuberculosis H37Rv ATCC 27294 incubated for 7 days by microplate Alamar Blue assay; details: H37Rv ATCC 27294, 168 h
In short: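 Fluorescence read-out. MIC is the lowest concentration that reduces fluorescence by at least 90% relative to the mean of replicate bacterium-only controls. Isoniazid and rifampicin were included as reference drugs.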

Structure (SMILES)	MIC (Pseudomonas aeruginosa [1])	MIC (Escherichia coli [2])	MIC (Klebsiella pneumoniae [3])	MIC (Staphylococcus aureus [4])	MIC (Staphylococcus aureus [5])	MIC (Klebsiella pneumoniae [6])	MIC (Pseudomonas aeruginosa [7])	MIC (Staphylococcus aureus [8])	MIC (Pseudomonas aeruginosa [9])	MIC (Escherichia coli [10])	MIC (Staphylococcus aureus [11])	MIC (Enterococcus faecium [12])	MIC (Streptococcus pneumoniae)	MIC (Klebsiella pneumoniae [13])	MIC (Escherichia coli [14])	MIC (Escherichia coli [15])	MIC (Enterococcus faecium [16])	MIC (Enterococcus faecalis [17])	MIC (Escherichia coli [18])	MIC [19]	also measured
C[C@H]1COc2c(N3C/C(=N/OCc4ccccc4)C(CNC4CC4)C3)c(F)cc3c(=O)c(C(=O)O)cn1c23 (some centres undefined)	64 µg/mL (≈ 123 µM)	> 64 µg/mL	64 µg/mL (≈ 123 µM)	< 0.008 µg/mL	4 µg/mL (≈ 7.68 µM)	64 µg/mL (≈ 123 µM)	32 µg/mL (≈ 61.5 µM)	2 µg/mL (≈ 3.84 µM)	64 µg/mL (≈ 123 µM)	> 64 µg/mL	0.06 µg/mL (≈ 0.115 µM)	16 µg/mL (≈ 30.7 µM)	0.125 µg/mL (≈ 0.24 µM)	64 µg/mL (≈ 123 µM)	> 64 µg/mL	1 µg/mL (≈ 1.92 µM)	8 µg/mL (≈ 15.4 µM)	0.5 µg/mL (≈ 0.961 µM)	2 µg/mL (≈ 3.84 µM)	4 µg/mL (≈ 7.68 µM)	MIC [20]: 8 µg/mL (≈ 15.4 µM); MIC (Klebsiella pneumoniae [21]): 32 µg/mL (≈ 61.5 µM); MIC (Klebsiella pneumoniae [22]): 32 µg/mL (≈ 61.5 µM); MIC (Staphylococcus aureus [23]): 4 µg/mL (≈ 7.68 µM); MIC (Klebsiella pneumoniae [24]): 64 µg/mL (≈ 123 µM); MIC (Enterococcus faecalis [25]): 16 µg/mL (≈ 30.7 µM); MIC [26]: 4 µg/mL (≈ 7.68 µM); MIC (Enterococcus faecium [27]): 4 µg/mL (≈ 7.68 µM); MIC (Klebsiella pneumoniae [28]): 32 µg/mL (≈ 61.5 µM); MIC (Pseudomonas aeruginosa [29]): 16 µg/mL (≈ 30.7 µM); MIC [30]: 2 µg/mL (≈ 3.84 µM); MIC (Staphylococcus aureus [31]): 0.125 µg/mL (≈ 0.24 µM); MIC [32]: 8 µg/mL (≈ 15.4 µM); MIC (Pseudomonas aeruginosa [33]): 32 µg/mL (≈ 61.5 µM)
CO/N=C1/CN(c2nc3c(cc2F)c(=O)c(C(=O)O)cn3[C@@H]2C[C@@H]2F)CC1CNC1CC1 (some centres undefined)	32 µg/mL (≈ 71.5 µM)	> 128 µg/mL	> 128 µg/mL	< 0.008 µg/mL	> 128 µg/mL	64 µg/mL (≈ 143 µM)	32 µg/mL (≈ 71.5 µM)	8 µg/mL (≈ 17.9 µM)	64 µg/mL (≈ 143 µM)	> 128 µg/mL	16 µg/mL (≈ 35.8 µM)	64 µg/mL (≈ 143 µM)	4 µg/mL (≈ 8.94 µM)	> 128 µg/mL	> 128 µg/mL	4 µg/mL (≈ 8.94 µM)	32 µg/mL (≈ 71.5 µM)	0.5 µg/mL (≈ 1.12 µM)	16 µg/mL (≈ 35.8 µM)	32 µg/mL (≈ 71.5 µM)	MIC90 [34]: 1.25 µg/mL (≈ 2.79 µM); MIC [20]: 32 µg/mL (≈ 71.5 µM); MIC (Klebsiella pneumoniae [21]): 32 µg/mL (≈ 71.5 µM); MIC (Klebsiella pneumoniae [22]): 32 µg/mL (≈ 71.5 µM); MIC (Staphylococcus aureus [23]): 8 µg/mL (≈ 17.9 µM); MIC (Klebsiella pneumoniae [24]): 64 µg/mL (≈ 143 µM); MIC (Enterococcus faecalis [25]): 128 µg/mL (≈ 286 µM); MIC [26]: 16 µg/mL (≈ 35.8 µM); MIC (Enterococcus faecium [27]): 16 µg/mL (≈ 35.8 µM); MIC (Klebsiella pneumoniae [28]): 64 µg/mL (≈ 143 µM); MIC (Pseudomonas aeruginosa [29]): 8 µg/mL (≈ 17.9 µM); MIC [30]: 64 µg/mL (≈ 143 µM); MIC (Staphylococcus aureus [31]): 8 µg/mL (≈ 17.9 µM); MIC [32]: > 128 µg/mL; MIC (Pseudomonas aeruginosa [33]): 8 µg/mL (≈ 17.9 µM)
